Laboratory results published in ChEMBL document CHEMBL4725313, “Development of phenylthiourea derivatives as allosteric inhibitors of pyoverdine maturation enzyme PvdP tyrosinase” (Bioorg Med Chem Lett, 2020).
Each block holds one compound with its values, some of them ahead of it. Calls of active or inactive are those of the source. The calls are words filed in the database; no cut-off is given here.

How the values were obtained:
[1] = Inhibition of Pseudomonas aeruginosa PvdP tyrosinase
Pseudomonas aeruginosa [2] = experiment: Inhibition of Pseudomonas aeruginosa PvdP tyrosinase up to 100 uM relative to control; conditions: dose microM <=100
Mushroom tyrosinase = Mushroom tyrosinase (Agaricus bisporus, UniProt O42713+Q00024+C7FF04+C7FF05); experiment: Inhibition of mushroom tyrosinase
[3] = Selectivity ratio of IC50 for mushroom tyrosinase to IC50 for Pseudomonas aeruginosa PvdP tyrosinase
Pseudomonas aeruginosa [4] = experiment: Non-competitive inhibition of Pseudomonas aeruginosa PvdP tyrosinase assessed as Vmax at 0.2 uM by Lineweaver-Burk double reciprocal plot analysis (reference value: 0.0155 1/min)
Pseudomonas aeruginosa [5] = experiment: Non-competitive inhibition of Pseudomonas aeruginosa PvdP tyrosinase assessed as Vmax at 0.5 uM by Lineweaver-Burk double reciprocal plot analysis (reference value: 0.0155 1/min)
Pseudomonas aeruginosa [6] = experiment: Non-competitive inhibition of Pseudomonas aeruginosa PvdP tyrosinase assessed as Km at 0.2 uM by Lineweaver-Burk double reciprocal plot analysis (reference value: 1.136 mM)
Pseudomonas aeruginosa [7] = experiment: Non-competitive inhibition of Pseudomonas aeruginosa PvdP tyrosinase assessed as Km at 0.5 uM by Lineweaver-Burk double reciprocal plot analysis (reference value: 1.136 mM)
Pseudomonas aeruginosa [8] = experiment: Inhibition of Pseudomonas aeruginosa PvdP tyrosinase mutant at 1 uM
[9] = (§1) Inhibition of PvdP tyrosinase in Pseudomonas aeruginosa PAO1 assessed as reduction in pyoverdin production incubated for 24 hrs in low iron medium
Outline: (§2)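 P. aeruginosa PAO1 grown 24 h in low-iron medium with a serial dilution of compound (200 - 0.79 µM; final DMSO 1%). Vehicle 1% DMSO as negative control. After incubation, pyoverdine read at 405 nm and cell growth at 600 nm.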

[10] = test system: Pseudomonas aeruginosa PAO1; experiment: as §1; outline: as §2

IC50 [1]: Not Active | inhibition (Pseudomonas aeruginosa [2]): < 50%
SMILES: NC(=O)Nc1ccccc1 [PHENYLUREA]

IC50 ([1]; read-out: IC50): 22.6 µM
SMILES: Fc1ccc(CCNC(=S)Nc2ccccc2)cc1

IC50 ([1]; read-out: IC50): 19.4 µM
SMILES: S=C(NCc1ccccc1)Nc1ccccc1

IC50 [1]: Not Active
SMILES: Fc1cccc(Cl)c1NC(=S)Nc1ccccc1

IC50 ([1]; read-out: IC50): 7.9 µM | IC50 (Mushroom tyrosinase): > 500 µM
SMILES: S=C(NCc1ccccc1Cl)Nc1ccccc1
Ratio IC50 [3]: > 500

IC50 ([1]; read-out: IC50): 14.3 µM
SMILES: CN(C)c1ccc(NC(=S)NCc2ccc(Cl)cc2)cc1

IC50 ([1]; read-out: IC50): 23.5 µM
SMILES: S=C(NCc1ccc(Br)cc1)Nc1ccccc1

IC50 ([1]; read-out: IC50): 19.3 µM
SMILES: COc1ccc(CN=C(S)Nc2ccccc2)cc1

IC50 ([1]; read-out: IC50): 7.6 µM | IC50 (Mushroom tyrosinase): > 500 µM
SMILES: S=C(NCc1c(Cl)cccc1Cl)Nc1ccccc1
Ratio IC50 [3]: > 500

SMILES: NC(=S)Nc1ccccc1 [PHENYLTHIOUREA]
IC50 ([1]; read-out: IC50): 174 µM

IC50 ([1]; read-out: IC50): 13.6 µM
SMILES: Fc1ccc(CNC(=S)Nc2ccccc2)cc1

SMILES: S=C(NCc1ccc(Cl)cc1)Nc1ccccc1
IC50 ([1]; read-out: IC50): 0.57 µM | Vmax (Pseudomonas aeruginosa [4]): 0.0126 min⁻¹ | Vmax (Pseudomonas aeruginosa [5]): 0.0111 min⁻¹ | Km (Pseudomonas aeruginosa [6]): 1130 µM | Km (Pseudomonas aeruginosa [7]): 1140 µM | inhibition (Pseudomonas aeruginosa [8]): inactive | IC50 (Mushroom tyrosinase): 328 µM | IC50 [9]: 44.9 µM | inhibition [10]: Dose-dependent effect | Ratio IC50 [3]: > 500

IC50 [1]: Not Active
SMILES: CNC(=S)Nc1ccccc1

IC50 [1]: Not Active
SMILES: C=CCNC(=S)Nc1ccccc1

IC50 ([1]; read-out: IC50): 22.3 µM
SMILES: Cc1ccc(NC(=S)NCc2ccc(Cl)cc2)cc1
